A short description of test [1]: Her2 expression decrease, cell viability multiplex – SKBR3 breast tumor cells, AlphaScreen, ATP viability, primary screen (AID 461;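 active = Her2 level under about 52% in both replicate screens, with viability over 70% of control, limit read from the data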;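 for Her2 level: lower value means less Her2 protein in the cells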;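 for viability: percent of carrier control wells set as 100% viability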). The following applies: SKBR3 Her2 protein level, 18-24 h, measured here: SKBR3 viability, ATP luminescence, at 10 µM. (In general: Alpha assays give light when donor and acceptor beads are brought close together.)
Test [2] addresses Receptor tyrosine-protein kinase erbB-2 (Homo sapiens) (UniProt P04626). The description is as above. The following applies: 18-24 h, at 10 µM, stronger effect = lower value.
Test [3] can be described thus: reduced viability of SK-BR-3 breast cancer cells – cell-based, 24 h, human, pilot screen (AID 572).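 Note: compound exposure lasted between 18 and 24 h rather than exactly 24 h; 100% = carrier-treated control wells.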 The note with it: SK-BR-3 viability, CellTiter-Glo luminescence, at 10 µM, stronger effect = lower value.
Test [4] in a line: HUVEC growth inhibition – cell-based, human, primary screen (AID 575;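 active = viability at or below 30% in both replicate assays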;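 note: 100% = median of untreated cell wells with 0.1% DMSO on each plate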). The note with it: HUVEC proliferation, CellTiter-Glo luminescence, 72 h; at 10 µM; stronger effect = lower value. In outline: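 Assay system: Primary human umbilical vein endothelial cells | Quantity: 1250 cells per well | Medium: Supplemented EBM, 2% fetal bovine serum | Detection: CellTiter-Glo luminescence measuring cellular ATP | Read-out: % viability vs DMSO wells | Plate: Collagen-coated 384-well format | Times: 72 h exposure, 37 °C, 5% CO2, 30 min RT equilibration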

Test [5] in a line: H69AR cell proliferation blockers – human, duplicate replicates, primary screen (AID 580;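 active = viability at or under a set limit in both replicates, limit being median viability minus 3 SD, cut at about 48% in these data, passing the limit was not always enough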;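 note: 100% = mean luminescence of untreated wells and 0% = no signal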). The following applies: H69AR lung tumor cells viability, ATP luminescence, 72 h; at 10 µM; stronger effect = lower value.
Test [6] is described as follows: MRP1 drug-resistance reversers in H69AR cells – cell-based, doxorubicin co-treatment, pilot screen (AID 601;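 active = viability loss from added drug above about 55%, and viability with drug at most 40%, in both replicates, limit read from the data, passing the limit was not always enough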). The following applies: CellTiter-Glo, 72 h, at 10 µM; for differential viability (reversal): stronger effect = higher value. (In general: Cellular ATP, detected with luciferase, serves as a proxy for viable cell number.)
Test [7] is described as follows: yeast transport mutant growth inhibition pilot in 384-well plates, post-Golgi transport modulator project (AID 636; in the data active = inhibition above about 31%). The note with it: absorbance 615 nm, about 18 h, stronger effect = higher value.
A short description of test [8]: growth suppression of yeast trafficking mutant, preliminary HTS, modulators of trafficking downstream of Golgi apparatus project, 1536-format plate, OD 615 nm (AID 637; in the data active = inhibition above about 30%). The following applies: yeast transport mutant growth, absorbance 615 nm, 18 h; stronger effect = higher value.
Where [9] appears, read: H69AR cells + 2 uM doxorubicin, measured here: viability with 2 uM doxorubicin, stronger effect = lower value.
The mark [10] stands for this setting: H69AR cells, compound alone cytotoxicity.

Active and inactive are the calls of the source.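 Rule for the calls, unless noted: active = viability at or below 10% of carrier control in both of two separate runs; inconclusive = viability at or below 10% in only one of the two runs; inactive = the rest.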

In general, viability refers to a read-out of living cells in per cent, often relative to untreated cells. A word on the inhibition: it is the relative decrease from the control value, in per cent.

Receptor tyrosine-protein kinase erbB-2 (Homo sapiens), sequence (P04626 whole entry, looked up): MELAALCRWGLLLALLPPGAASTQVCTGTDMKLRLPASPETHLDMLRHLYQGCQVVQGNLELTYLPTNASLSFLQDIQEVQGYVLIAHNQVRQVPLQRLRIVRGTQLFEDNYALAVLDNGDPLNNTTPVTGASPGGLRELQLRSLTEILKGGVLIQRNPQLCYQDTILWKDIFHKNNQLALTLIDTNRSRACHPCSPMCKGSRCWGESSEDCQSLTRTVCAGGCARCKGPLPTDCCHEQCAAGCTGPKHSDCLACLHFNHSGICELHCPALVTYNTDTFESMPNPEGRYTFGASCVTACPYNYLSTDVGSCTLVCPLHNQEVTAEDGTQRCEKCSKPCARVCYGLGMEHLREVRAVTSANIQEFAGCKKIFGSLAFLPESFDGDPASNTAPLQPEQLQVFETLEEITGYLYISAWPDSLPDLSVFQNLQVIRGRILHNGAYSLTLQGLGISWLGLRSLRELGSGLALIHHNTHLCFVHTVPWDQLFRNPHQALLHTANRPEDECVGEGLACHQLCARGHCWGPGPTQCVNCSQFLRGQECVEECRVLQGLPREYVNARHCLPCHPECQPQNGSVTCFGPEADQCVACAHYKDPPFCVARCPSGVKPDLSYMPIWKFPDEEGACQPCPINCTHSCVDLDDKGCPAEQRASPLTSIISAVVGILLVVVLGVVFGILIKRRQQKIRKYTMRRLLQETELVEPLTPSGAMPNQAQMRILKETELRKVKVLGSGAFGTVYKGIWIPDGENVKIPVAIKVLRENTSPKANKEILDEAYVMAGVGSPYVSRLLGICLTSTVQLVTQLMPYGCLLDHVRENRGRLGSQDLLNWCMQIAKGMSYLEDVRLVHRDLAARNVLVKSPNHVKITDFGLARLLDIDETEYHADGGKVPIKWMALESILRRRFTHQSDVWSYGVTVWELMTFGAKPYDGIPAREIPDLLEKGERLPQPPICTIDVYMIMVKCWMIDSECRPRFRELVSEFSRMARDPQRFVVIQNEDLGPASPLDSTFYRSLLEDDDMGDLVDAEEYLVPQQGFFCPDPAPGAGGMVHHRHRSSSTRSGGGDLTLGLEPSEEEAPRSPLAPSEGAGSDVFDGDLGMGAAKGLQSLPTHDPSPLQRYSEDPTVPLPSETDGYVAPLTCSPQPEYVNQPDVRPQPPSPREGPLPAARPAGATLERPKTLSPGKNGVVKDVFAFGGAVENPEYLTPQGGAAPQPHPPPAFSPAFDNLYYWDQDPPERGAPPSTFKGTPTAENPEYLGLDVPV

In the case of `CC1Cc2nc(SCC(=O)Nc3ccc(F)cc3F)n(C)c(=O)c2S1` (stereo not given), the viability in test [1] is 90%; in test [3] it was 90% (inactive); in test [4], 102% (inactive); in test [5], 91.7% (inactive); in test [6] (setting [9]), 100%; in test [6] (setting [10]), 91.7%. Besides, in test [2], the Her2 level is 100% (inactive). Further, the differential viability (reversal) in test [6] (H69AR cells + 2 uM doxorubicin) was -8.34% (inactive). Besides, the figures for the inhibition in test [7] and in test [8] were -1.78% (inactive) and 2.7% (inactive), respectively.

Turning to `CC(C)Cc1cc(C(=O)Nc2c(F)cc(F)cc2Br)no1`, the viability in test [1] is 88.5%; in test [3], 88.5% (inactive); in test [4], 107% (inactive); in test [5], 113% (inactive); in test [6] (setting [9]), 82.8%; in test [6] (setting [10]), 113%. Besides, in test [2], the Her2 level is 106% (inactive). In test [6] (H69AR cells + 2 uM doxorubicin), the differential viability (reversal) was 30% (inactive). The inhibition in test [7] was 0.64% (inactive); in test [8], -4.33% (inactive).

For the molecule `CC(=O)Oc1ccc(-c2ccc(C(=O)O)cc2)cc1`, the viability in test [1] was 87%; in test [3], 87% (inactive); in test [4], 94.5% (inactive); in test [5], 107% (inactive); in test [6] (setting [9]) it was 88.8%; in test [6] (setting [10]), 107%. For the same molecule, the Her2 level in test [2] is 110% (inactive). In addition, in test [6] (H69AR cells + 2 uM doxorubicin), the differential viability (reversal) was 18.3% (inactive). In addition, the inhibition was -0.64% (inactive) in test [7] and -7.83% (inactive) in test [8].

`CCn1c(SCC(=O)Nc2nc(C)cs2)nnc1-c1ccco1`: the viability is 106% in test [1]; 106% (inactive) in test [3]; 110% (inactive) in test [4]; 92% (inactive) in test [5]; 87.7% in test [6] (setting [9]); 92% in test [6] (setting [10]). Besides, the Her2 level in test [2] is 87.5% (inactive). The differential viability (reversal) in test [6] (H69AR cells + 2 uM doxorubicin) was 4.38% (inactive). Moreover, the inhibition was -3.33% (inactive) in test [7] and -2% (inactive) in test [8].

Turning to `CCCCOC(=O)CN1C(=O)c2ccc(C(=O)OCCCC)cc2C1=O`, the viability in test [1] was 87%; in test [3], 87% (inactive); in test [4] it was 92.3% (inactive); in test [5], 106% (inactive); in test [6] (setting [9]) it was 95.3%; in test [6] (setting [10]), 106%. In addition, the Her2 level in test [2] was 94% (inactive). For the same molecule, the differential viability (reversal) in test [6] (H69AR cells + 2 uM doxorubicin) is 10.4% (inactive). Besides, the values for the inhibition in test [7] and in test [8] were -2.97% (inactive) and 0.82% (inactive), respectively.

With `O=C(CSc1ncnc2c1oc1ccccc12)Nc1ccccc1F`, the viability in test [1] is 96.5%; in test [3], 96.5% (inactive); in test [4] it was 72% (inactive); in test [5], 90.5% (inactive); in test [6] (setting [9]), 83.1%; in test [6] (setting [10]) it was 90.5%. In addition, the Her2 level in test [2] was 101% (inactive). In test [6] (H69AR cells + 2 uM doxorubicin), the differential viability (reversal) is 7.33% (inactive). Moreover, the results for the inhibition in test [7] and in test [8] were -2.27% (inactive) and -1.33% (inactive), respectively.

Turning to `CCC(=O)N1CCc2cc(S(=O)(=O)CCC(=O)Nc3ccc(F)c(F)c3)ccc21`, the viability was 104% in test [1]; 104% (inactive) in test [3]; 97.3% (inactive) in test [4]; 92.3% (inactive) in test [5]; 82.1% in test [6] (setting [9]); 92.3% in test [6] (setting [10]). Further, the Her2 level in test [2] was 160% (inactive). For the same molecule, in test [6] (H69AR cells + 2 uM doxorubicin), the differential viability (reversal) was 10.2% (inactive). Further, the inhibition in test [7] was 0.13% (inactive); in test [8] it was -6% (inactive).

Take `COC(=O)c1cc(Br)c(=O)n(CCC2=CCCCC2)c1`: the viability in test [1] is 81.5%; in test [3] it was 81.5% (inactive); in test [4] it was 92.5% (inactive); in test [5], 89.9% (inactive); in test [6] (setting [9]), 88.4%; in test [6] (setting [10]) it was 89.9%. In addition, the Her2 level in test [2] was 99.5% (inactive). Besides, the differential viability (reversal) in test [6] (H69AR cells + 2 uM doxorubicin) was 1.54% (inactive). The inhibition was -0.27% (inactive) in test [7] and 6.89% (inactive) in test [8].

Take `COc1ccc(-c2nnc3sc(-c4c(OC)cccc4OC)nn23)cc1`: the viability in test [1] is 105%; in test [3] it was 105% (inactive); in test [4], 62.6% (inactive); in test [5], 75.9% (inactive); in test [6] (setting [9]), 83.2%; in test [6] (setting [10]), 75.9%. In test [2], the Her2 level was 93.5% (inactive). For the same molecule, in test [6] (H69AR cells + 2 uM doxorubicin), the differential viability (reversal) is -7.34% (inactive). For the same molecule, the inhibition in test [7] is -5.13% (inactive); in test [8], -7.58% (inactive).

As for `CCN(CC)S(=O)(=O)c1ccc(S(=O)(=O)N(Cc2ccccn2)Cc2ccco2)cc1`, the viability was 94% in test [1]; 94% (inactive) in test [3]; 90.6% (inactive) in test [4]; 91% (inactive) in test [5]; 91.2% in test [6] (setting [9]); 91% in test [6] (setting [10]). In addition, in test [2], the Her2 level is 94.5% (inactive). For the same molecule, the differential viability (reversal) in test [6] (H69AR cells + 2 uM doxorubicin) is -0.185% (inactive). For the same molecule, the inhibition in test [7] is -2.03% (inactive); in test [8], 3.02% (inactive).

Regarding `CCCN1C2CCCC1CC(NC(=O)c1ccccc1F)C2` (stereo not given), the viability was 99% in test [1]; 99% (inactive) in test [3]; 94.2% (inactive) in test [4]; 106% (inactive) in test [5]; 86% in test [6] (setting [9]); 106% in test [6] (setting [10]). In addition, in test [2], the Her2 level is 96.5% (inactive). The differential viability (reversal) in test [6] (H69AR cells + 2 uM doxorubicin) is 19.6% (inactive). Moreover, the figures for the inhibition in test [7] and in test [8] were -4.93% (inactive) and 5.4% (inactive), respectively.

As to `CCOc1ccccc1-n1c(SCC(=O)NCc2ccco2)nnc1-c1ccncc1`, the viability was 87% in test [1]; 87% (inactive) in test [3]; 90.4% (inactive) in test [4]; 75.6% (inactive) in test [5]; 35.7% in test [6] (setting [9]); 75.6% in test [6] (setting [10]). Besides, in test [2], the Her2 level was 90% (inactive). In addition, in test [6] (H69AR cells + 2 uM doxorubicin), the differential viability (reversal) is 39.9% (inactive). The inhibition in test [7] was -7.47% (inactive); in test [8] it was -0.48% (inactive).

For the molecule `COc1nc(OC)nc(N2CCC(C(=O)NC3CCCCCC3)CC2)n1`, the viability in test [1] is 95.5%; in test [3], 95.5% (inactive); in test [4], 104% (inactive); in test [5], 105% (inactive); in test [6] (setting [9]), 100%; in test [6] (setting [10]), 105%. In addition, the Her2 level in test [2] was 102% (inactive). The differential viability (reversal) in test [6] (H69AR cells + 2 uM doxorubicin) is 4.45% (inactive). In addition, the inhibition was 3.6% (inactive) in test [7] and -2.3% (inactive) in test [8].

With `O=C(OCC(=O)N1CCCC1)c1cncc(Br)c1`, the viability was 106% in test [1]; 106% (inactive) in test [3]; 106% (inactive) in test [4]; 102% (inactive) in test [5]; 86.4% in test [6] (setting [9]); 102% in test [6] (setting [10]). The Her2 level in test [2] was 90% (inactive). Also, the differential viability (reversal) in test [6] (H69AR cells + 2 uM doxorubicin) is 15.6% (inactive). Also, the values for the inhibition in test [7] and in test [8] were -7.57% (inactive) and 5.33% (inactive), respectively.

On to `N#Cc1c(NC(=O)c2ccc(Br)o2)n(-c2ccccc2)c2nc3ccccc3nc12`, for which the viability was 86.5% in test [1]; 86.5% (inactive) in test [3]; 71.1% (inactive) in test [4]; 85.2% (inactive) in test [5]; 85.5% in test [6] (setting [9]); 85.2% in test [6] (setting [10]). Also, the Her2 level in test [2] is 77% (inactive). Also, in test [6] (H69AR cells + 2 uM doxorubicin), the differential viability (reversal) is -0.255% (inactive). The inhibition in test [7] was -5.73% (inactive); in test [8], 2.46% (inactive).

The record behind these values is PubChem BioAssay.
